Key:
[1] = molecular target: T1, Metabotropic glutamate receptor 5 (Homo sapiens, UniProt P41594); test: Negative allosteric modulation of human mGluR5 expressed in HEK293 cells assessed as calcium mobilization by FLIPR assay; format: functional, cell-based
Target sequence in this assay (P41594 whole entry): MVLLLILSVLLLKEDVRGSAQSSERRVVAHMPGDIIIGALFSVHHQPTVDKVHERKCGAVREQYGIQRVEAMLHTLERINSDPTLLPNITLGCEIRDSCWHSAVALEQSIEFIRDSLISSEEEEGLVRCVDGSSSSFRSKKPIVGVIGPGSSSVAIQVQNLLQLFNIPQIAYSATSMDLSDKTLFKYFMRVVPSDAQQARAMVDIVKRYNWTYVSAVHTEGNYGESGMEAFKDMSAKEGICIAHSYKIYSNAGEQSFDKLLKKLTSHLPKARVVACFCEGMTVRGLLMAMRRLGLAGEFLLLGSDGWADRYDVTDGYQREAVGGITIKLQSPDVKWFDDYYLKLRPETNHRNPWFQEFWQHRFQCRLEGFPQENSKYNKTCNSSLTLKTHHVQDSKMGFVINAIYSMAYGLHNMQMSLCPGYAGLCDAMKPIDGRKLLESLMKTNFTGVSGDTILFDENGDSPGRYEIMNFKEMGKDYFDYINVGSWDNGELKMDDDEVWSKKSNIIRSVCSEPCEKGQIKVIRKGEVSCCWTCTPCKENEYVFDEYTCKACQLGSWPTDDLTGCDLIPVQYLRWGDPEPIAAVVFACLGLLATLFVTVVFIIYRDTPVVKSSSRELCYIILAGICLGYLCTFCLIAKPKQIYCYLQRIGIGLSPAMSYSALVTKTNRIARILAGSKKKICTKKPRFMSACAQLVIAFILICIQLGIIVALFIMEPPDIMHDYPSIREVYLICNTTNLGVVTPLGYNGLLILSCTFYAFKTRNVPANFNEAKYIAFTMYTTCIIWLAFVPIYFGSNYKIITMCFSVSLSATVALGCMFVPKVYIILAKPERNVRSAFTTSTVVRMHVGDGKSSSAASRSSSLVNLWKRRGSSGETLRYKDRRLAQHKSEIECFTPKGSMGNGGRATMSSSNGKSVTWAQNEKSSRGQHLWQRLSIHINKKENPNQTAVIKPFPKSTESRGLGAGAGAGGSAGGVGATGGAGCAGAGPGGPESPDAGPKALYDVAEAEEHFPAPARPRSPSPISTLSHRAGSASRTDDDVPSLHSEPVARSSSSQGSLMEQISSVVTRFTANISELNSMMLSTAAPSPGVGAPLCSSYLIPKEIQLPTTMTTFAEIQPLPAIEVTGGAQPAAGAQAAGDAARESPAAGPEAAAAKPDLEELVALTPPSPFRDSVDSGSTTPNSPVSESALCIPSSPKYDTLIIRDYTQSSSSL

[2] = Half life in human liver microsomes
[3] = Half life in rat liver microsomes
[4] = Half life in mouse liver microsomes
[5] = system: Mus musculus; test: Antidepressant activity in ICR mouse assessed as decrease in immobility time at 10 mg/kg, po administered 1 hr before test measured for 4 mins following training for 2 mins by forced swimming test; format: functional; design: scale not given: the % may be the effect or the level left
Outline: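 Mouse forced swim test: ICR mice dosed orally 1 h before testing; 2 min training, then immobility duration recorded over 4 min. Activity expressed as % decrease in immobility duration. Mean ± SEM, n = 8; Dunnett's multiple comparisons after one-way ANOVA (p < 0.05).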

[6] = molecular target: T1, Metabotropic glutamate receptor 5; test: Negative allosteric modulation of human mGluR5 expressed in HEK293 cells assessed as calcium mobilization at 2 uM by FLIPR assay; format: functional, cell-based
Target sequence in this assay (P41594 21-1212 limits assumed): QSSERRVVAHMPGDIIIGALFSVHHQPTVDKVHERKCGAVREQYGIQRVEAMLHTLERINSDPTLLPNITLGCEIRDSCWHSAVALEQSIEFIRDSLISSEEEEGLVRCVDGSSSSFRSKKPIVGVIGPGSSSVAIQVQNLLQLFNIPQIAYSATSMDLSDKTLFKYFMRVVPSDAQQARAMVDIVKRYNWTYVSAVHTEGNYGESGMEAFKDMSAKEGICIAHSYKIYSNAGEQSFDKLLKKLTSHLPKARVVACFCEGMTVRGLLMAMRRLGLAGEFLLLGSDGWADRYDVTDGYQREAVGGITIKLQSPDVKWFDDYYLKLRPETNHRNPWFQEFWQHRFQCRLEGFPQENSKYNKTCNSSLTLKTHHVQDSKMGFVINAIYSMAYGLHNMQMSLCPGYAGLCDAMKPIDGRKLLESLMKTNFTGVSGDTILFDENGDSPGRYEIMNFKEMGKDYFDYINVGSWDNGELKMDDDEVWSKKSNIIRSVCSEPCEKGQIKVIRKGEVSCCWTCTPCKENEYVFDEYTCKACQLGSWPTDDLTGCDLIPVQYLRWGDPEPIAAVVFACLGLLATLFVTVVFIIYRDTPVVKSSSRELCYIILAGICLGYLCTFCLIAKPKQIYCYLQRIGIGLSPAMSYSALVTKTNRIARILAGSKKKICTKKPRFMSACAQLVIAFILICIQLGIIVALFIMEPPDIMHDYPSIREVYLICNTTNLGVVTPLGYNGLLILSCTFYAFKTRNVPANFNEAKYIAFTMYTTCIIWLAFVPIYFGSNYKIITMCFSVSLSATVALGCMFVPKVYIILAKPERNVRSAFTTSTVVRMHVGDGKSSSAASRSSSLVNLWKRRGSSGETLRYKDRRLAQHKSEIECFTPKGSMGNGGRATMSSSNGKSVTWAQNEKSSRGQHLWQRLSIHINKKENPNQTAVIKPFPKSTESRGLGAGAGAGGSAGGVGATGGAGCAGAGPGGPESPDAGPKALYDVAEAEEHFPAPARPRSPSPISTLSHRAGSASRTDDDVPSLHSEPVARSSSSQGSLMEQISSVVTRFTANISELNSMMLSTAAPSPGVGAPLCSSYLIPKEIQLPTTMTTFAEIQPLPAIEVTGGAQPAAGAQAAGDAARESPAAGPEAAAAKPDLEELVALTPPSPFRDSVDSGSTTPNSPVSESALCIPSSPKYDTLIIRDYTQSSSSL

[7] = Half life in rat plasma; format: ADME, cell-free
[8] = Ratio of drug level in brain to plasma in Sprague-Dawley rat at 10 mg/kg, ip after 1 hr; format: ADME, organism-based; design: dose 10 mg/kg, route intraperitoneal; conditions: brain and plasma, read-out: BPR
Outline: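 Sprague–Dawley rats given a single 10 mg/kg intraperitoneal dose. Plasma and brain concentrations measured 1 h after dosing and expressed as a brain/plasma ratio.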

[9] = molecular target: Cytochrome P450 2D6 (Homo sapiens, UniProt P10635); test: Inhibition of CYP2D6 (unknown origin) at 10 uM; format: ADME
[10] = molecular target: Cytochrome P450 1A2 (Homo sapiens, UniProt P05177); test: Inhibition of CYP1A2 (unknown origin) at 10 uM; format: ADME
[11] = molecular target: Metabotropic glutamate receptor 1 (Homo sapiens) (UniProt Q13255); test: Inhibition of mGluR1 (unknown origin) at 10 uM
Sequence of Metabotropic glutamate receptor 1 (Homo sapiens) (Q13255 19-1194 limits assumed): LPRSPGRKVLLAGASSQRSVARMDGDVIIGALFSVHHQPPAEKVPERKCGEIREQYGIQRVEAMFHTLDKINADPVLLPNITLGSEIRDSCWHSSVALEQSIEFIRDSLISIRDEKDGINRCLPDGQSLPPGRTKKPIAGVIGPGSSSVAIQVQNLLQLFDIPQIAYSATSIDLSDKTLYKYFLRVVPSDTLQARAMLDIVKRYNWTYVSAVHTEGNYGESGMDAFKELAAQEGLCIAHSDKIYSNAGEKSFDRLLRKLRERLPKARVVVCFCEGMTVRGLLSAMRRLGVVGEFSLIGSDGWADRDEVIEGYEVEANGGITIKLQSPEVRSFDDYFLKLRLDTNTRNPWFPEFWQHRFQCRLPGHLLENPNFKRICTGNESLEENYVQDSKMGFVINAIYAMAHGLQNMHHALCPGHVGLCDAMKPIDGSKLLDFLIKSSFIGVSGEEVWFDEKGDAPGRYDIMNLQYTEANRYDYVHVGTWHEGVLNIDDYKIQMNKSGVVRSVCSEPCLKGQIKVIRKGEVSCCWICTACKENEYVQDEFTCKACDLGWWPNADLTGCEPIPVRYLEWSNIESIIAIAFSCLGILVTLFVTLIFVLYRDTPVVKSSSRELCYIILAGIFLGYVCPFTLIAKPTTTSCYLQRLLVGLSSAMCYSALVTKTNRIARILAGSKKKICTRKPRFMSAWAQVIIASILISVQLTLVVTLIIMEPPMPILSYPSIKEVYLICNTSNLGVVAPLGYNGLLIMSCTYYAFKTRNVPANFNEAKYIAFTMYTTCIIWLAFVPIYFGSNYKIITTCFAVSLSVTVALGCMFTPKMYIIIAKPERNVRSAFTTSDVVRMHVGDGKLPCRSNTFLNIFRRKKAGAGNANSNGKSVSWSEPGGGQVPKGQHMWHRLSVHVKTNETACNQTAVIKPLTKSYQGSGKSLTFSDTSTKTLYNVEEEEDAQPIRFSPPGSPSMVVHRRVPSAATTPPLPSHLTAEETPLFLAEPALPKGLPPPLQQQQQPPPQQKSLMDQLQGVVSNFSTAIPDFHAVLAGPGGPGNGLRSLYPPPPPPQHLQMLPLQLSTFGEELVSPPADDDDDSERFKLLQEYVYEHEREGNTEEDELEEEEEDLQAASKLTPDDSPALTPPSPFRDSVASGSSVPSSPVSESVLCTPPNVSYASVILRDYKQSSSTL

[12] = molecular target: hERG (KCNH2) (Homo sapiens, UniProt Q12809); test: Inhibition of human ERG at 10 uM
Sequence of hERG (KCNH2) (Q12809 whole entry): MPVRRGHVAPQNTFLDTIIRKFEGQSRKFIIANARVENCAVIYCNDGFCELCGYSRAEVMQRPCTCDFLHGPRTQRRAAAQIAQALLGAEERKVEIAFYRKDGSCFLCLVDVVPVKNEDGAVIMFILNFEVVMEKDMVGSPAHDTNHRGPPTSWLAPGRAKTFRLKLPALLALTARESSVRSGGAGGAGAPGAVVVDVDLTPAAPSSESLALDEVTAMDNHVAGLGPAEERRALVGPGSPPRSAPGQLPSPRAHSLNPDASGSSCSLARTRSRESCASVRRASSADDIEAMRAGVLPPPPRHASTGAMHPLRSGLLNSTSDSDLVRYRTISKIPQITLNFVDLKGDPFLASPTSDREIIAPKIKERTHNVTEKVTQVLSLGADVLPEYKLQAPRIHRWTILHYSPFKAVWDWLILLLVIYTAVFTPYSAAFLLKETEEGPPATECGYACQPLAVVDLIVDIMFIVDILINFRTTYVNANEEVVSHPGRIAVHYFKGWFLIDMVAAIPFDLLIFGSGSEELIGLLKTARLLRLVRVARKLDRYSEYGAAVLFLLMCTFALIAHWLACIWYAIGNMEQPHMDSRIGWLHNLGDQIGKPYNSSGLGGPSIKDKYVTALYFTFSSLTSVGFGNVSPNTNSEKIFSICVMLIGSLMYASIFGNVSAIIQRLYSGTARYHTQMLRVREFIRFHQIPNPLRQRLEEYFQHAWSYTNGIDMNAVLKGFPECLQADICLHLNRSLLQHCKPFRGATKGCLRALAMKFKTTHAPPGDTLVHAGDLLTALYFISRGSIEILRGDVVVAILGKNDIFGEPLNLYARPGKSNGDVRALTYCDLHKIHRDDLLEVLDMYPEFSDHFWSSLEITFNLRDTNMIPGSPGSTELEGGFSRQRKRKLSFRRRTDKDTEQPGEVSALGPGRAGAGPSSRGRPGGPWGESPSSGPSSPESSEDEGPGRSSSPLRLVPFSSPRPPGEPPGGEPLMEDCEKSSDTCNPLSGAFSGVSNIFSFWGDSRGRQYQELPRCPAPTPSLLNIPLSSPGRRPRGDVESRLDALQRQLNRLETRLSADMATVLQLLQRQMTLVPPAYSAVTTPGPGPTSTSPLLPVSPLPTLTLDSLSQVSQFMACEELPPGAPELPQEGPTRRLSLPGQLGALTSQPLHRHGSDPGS

[13] = Intrinsic clearance in human hepatocytes assessed per 10^6 cells; format: ADME, cell-based, Hepatocyte; conditions: read-out: CLH
[14] = molecular target: Cytochrome P450 2C9 (Homo sapiens, UniProt P11712); test: Inhibition of CYP2C9 (unknown origin) at 10 uM; format: ADME
[15] = molecular target: Cytochrome P450 3A4 (Homo sapiens, UniProt P08684); test: Inhibition of CYP3A4 (unknown origin) at 10 uM; format: ADME
[16] = molecular target: Cytochrome P450 2C19 (Homo sapiens, UniProt P33261); test: Inhibition of CYP2C19 (unknown origin) at 10 uM; format: ADME
[17] = molecular target: T1, Metabotropic glutamate receptor 5; test: Negative allosteric modulation of human mGluR5 expressed in HEK293 cells assessed as calcium mobilization at 10 uM by FLIPR assay; format: functional, cell-based
Target sequence in this assay (P41594 21-1212 limits assumed): as the sequence (P41594 21-1212 limits assumed) above

IC50 [1] [nM]	half-life ([2]; microsomes) [h]	half-life ([3]; microsomes) [h]	half-life ([4]; microsomes) [h]	Structure (SMILES)	also measured
28	3.55	2.77	1.65	Cc1nc(NC(=O)c2nn(C)c(-c3ccc(F)cc3)c2C)ccc1F	
3.8				Cc1cccc(NC(=O)c2nn(C)c(-c3ccc(Cl)cc3)c2C)n1	Activity [5]: 51.4%
71	0.7	0.617	0.133	Cc1cccc(NC(=O)c2nn(C)c(-c3ccncc3)c2C)n1	
195	2.1	2.38	0.4	Cc1c(C(=O)Nc2cc(Cl)ccn2)nn(C)c1-c1ccc(F)cc1	
2700				Cc1cnc(NC(=O)c2nn(C)c(-c3ccc(F)cc3)c2C)s1	
16.4	2.03	1.02	0.75	Cc1csc(NC(=O)c2nn(C)c(-c3ccc(F)cc3)c2C)n1	Activity [5]: 32.8%
94.5	1.28	1.27	1.4	Cc1cc(NC(=O)c2nn(C)c(-c3ccc(F)cc3)c2C)ccn1	
82.3	1.52	1.98	0.167	Cc1ccnc(NC(=O)c2nn(C)c(-c3ccc(F)cc3)c2C)c1	
5.3				Cc1ccc(-c2c(C)c(C(=O)Nc3cccc(C)n3)nn2C)cc1	Activity [5]: 30.8%

Further lines, the compound ahead of its results:

Structure (SMILES)	IC50 [1] [nM]	half-life ([2]; microsomes) [h]	half-life ([3]; microsomes) [h]	half-life ([4]; microsomes) [h]	also measured
O=C(Nc1cc(Cl)ccc1O)c1noc2c1CCC2	373				
Cc1cccc(NC(=O)c2nc(C)n(-c3ccc(Cl)cc3)c2C)n1	17.1	0.9	0.983	1.35	
Cc1nc(C(=O)Nc2cccc(C(F)(F)F)n2)c(C)n1-c1ccc(F)cc1	173				half-life ([2]; liver microsomes): 3.27 h; half-life ([3]; liver microsomes): 1.2 h; half-life ([4]; liver microsomes): 2.63 h
Cc1cccc(NC(=O)c2nc(C)n(-c3ccc(C(F)(F)F)cc3)c2C)n1	46.2	> 5	> 5	> 5	
Cc1nc(C#Cc2cccnc2)cs1					Activity [5]: 14%
Cc1cccc(NC(=O)c2nc(C)n(-c3ccc(F)c(Cl)c3)c2C)n1	14.5	1.27	1.45	1.17	
Cc1cccc(NC(=O)c2nn(C)c3c2CCCC3)n1	27				
Cc1cccc(NC(=O)c2nn(C)c(-c3ccc(F)cc3F)c2C)n1	3.7				half-life ([2]; liver microsomes): 1.12 h; half-life ([3]; liver microsomes): 1.27 h; Activity [5]: 25.7%; half-life ([4]; liver microsomes): 0.633 h
CCc1c(C(=O)Nc2cccc(C)n2)nn(C)c1-c1ccccc1	27				
Cc1nc(C(=O)Nc2cccc(C#N)n2)c(C)n1-c1ccc(F)cc1	77				
Cc1cccc(NC(=O)c2nn(C)c(-c3cc(F)cc(F)c3)c2C)n1	5.3				half-life ([2]; liver microsomes): 0.533 h; half-life ([3]; liver microsomes): 1.07 h; half-life ([4]; liver microsomes): 0.3 h
Cc1cccc(NC(=O)c2c3c(nn2C)CCCC3)n1	> 1000				
CCCc1c(C(=O)Nc2cccc(C)n2)nn(C)c1-c1ccccc1					inhibition [6]: 37%
Cc1cccc(NC(=O)c2nn(C)c(OCc3ccc(F)cc3)c2C)n1	911				
Cc1cccc(NC(=O)c2cc(-c3ccccc3)n(C)n2)n1	95				half-life [7]: < 1 h
Cc1nc(C(=O)Nc2ccnc(Cl)n2)c(C)n1-c1ccc(F)cc1	40.4				Kp at 1 h [8]: 1.63; half-life ([2]; liver microsomes): 4.72 h; inhibition (INH) [9]: Not Active; inhibition (INH) [10]: Not Active; inhibition [11]: 10%; inhibition at 10 µM [12]: 13%; hepatocyte CLint [13]: 0.99 µL/min/1e6 cells; inhibition (INH) [14]: Not Active; half-life ([3]; liver microsomes): 2.75 h; inhibition (INH) [15]: Not Active; Activity [5]: 65.3%; half-life ([4]; liver microsomes): 4.63 h; inhibition (INH) [16]: Not Active
Cc1cccc(NC(=O)c2nn(C)c(OCC3CCCCC3)c2C)n1	1300				
Cc1cccc(NC(=O)c2nn(C)c(-c3ccccc3)c2-c2ccccc2)n1					inhibition [17]: 26%
COc1ccc(-n2c(C)nc(C(=O)Nc3cccc(C)n3)c2C)cc1	147				

From ChEMBL document CHEMBL2346654, “Discovery of biological evaluation of pyrazole/imidazole amides as mGlu5 receptor negative allosteric modulators” (Bioorg Med Chem Lett, 2013)
